Activity calls are given as the source filed them. No cut-off for these calls is given here.
Legend:
PC-3 [1] = assay: Antiproliferative activity against human PC3 cells measured after 48 hrs by sulforhodamine-B assay; format: functional, cell-based; details: PC-3, 48 h
Sus scrofa = species: Sus scrofa; assay: Inhibition of purified porcine tubulin polymerization at 1 to 10 uM measured every 1 min for 30 mins
Histone deacetylase 1 = Histone deacetylase 1 (Homo sapiens, UniProt Q13547); assay: Inhibition of recombinant human HDAC1 using fluorogenic substrate by fluorescence assay
Histone deacetylase 2 = Histone deacetylase 2 (Homo sapiens, UniProt Q92769); assay: Inhibition of recombinant human HDAC2 using fluorogenic substrate by fluorescence assay
[2] = target: T1, Protein deacetylase HDAC6 (Homo sapiens, UniProt Q9UBN7); assay: Inhibition of recombinant human HDAC6 using fluorogenic substrate by fluorescence assay
T1 sequence (Q9UBN7 whole entry): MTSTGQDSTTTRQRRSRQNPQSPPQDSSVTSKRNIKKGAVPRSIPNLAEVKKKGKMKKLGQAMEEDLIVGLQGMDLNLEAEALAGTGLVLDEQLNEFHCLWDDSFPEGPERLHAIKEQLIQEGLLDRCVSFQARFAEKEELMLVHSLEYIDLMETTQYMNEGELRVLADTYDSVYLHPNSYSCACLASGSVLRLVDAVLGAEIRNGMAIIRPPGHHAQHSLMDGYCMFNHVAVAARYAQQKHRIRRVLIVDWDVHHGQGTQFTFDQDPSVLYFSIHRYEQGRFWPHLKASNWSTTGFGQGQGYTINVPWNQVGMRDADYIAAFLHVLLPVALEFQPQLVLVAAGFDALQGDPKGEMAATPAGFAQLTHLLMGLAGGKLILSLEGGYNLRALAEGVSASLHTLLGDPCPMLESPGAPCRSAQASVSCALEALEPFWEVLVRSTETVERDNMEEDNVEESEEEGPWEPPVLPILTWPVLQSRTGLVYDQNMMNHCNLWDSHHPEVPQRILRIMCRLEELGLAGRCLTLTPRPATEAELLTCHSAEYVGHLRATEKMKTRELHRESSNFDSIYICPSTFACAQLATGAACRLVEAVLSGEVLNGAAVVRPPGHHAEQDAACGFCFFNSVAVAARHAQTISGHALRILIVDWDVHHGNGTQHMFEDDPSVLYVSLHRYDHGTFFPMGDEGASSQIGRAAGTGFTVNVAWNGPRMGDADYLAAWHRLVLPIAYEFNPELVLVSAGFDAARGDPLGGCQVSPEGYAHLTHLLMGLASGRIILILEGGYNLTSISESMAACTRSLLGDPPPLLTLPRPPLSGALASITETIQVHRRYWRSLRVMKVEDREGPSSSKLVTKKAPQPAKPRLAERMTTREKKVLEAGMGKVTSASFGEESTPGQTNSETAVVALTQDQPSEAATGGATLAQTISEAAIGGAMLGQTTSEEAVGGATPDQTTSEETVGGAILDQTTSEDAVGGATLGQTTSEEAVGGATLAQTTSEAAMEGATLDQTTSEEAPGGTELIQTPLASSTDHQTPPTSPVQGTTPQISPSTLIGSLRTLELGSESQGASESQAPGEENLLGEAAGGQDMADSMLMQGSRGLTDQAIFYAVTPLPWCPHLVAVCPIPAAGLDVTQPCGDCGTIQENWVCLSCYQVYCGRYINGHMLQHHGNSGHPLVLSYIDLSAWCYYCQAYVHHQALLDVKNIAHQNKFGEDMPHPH

PC-3 [3] = assay: Antitumor activity against human PC3 cells xenografted in athymic nude mouse assessed as tumor growth inhibition at 100 mg/kg, po qd administered daily measured twice per week relative to control; format: functional; details: PC-3, po, read-out: TGI
Outline: (§1)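 Male athymic nude mice (5–6 wk) given 1 × 10⁷ PC3 cells s.c.; randomized by tumor size at ~150–350 mm³. Oral dosing daily, vehicle 5% DMSO + 5% Cremophor in D5W. Caliper volumes twice weekly, (length × width²)/2; %TGI = {1-[(Tt/T0)/(Ct/C0)]/1-[C0/Ct]}*100 against vehicle controls.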

PC-3 [4] = assay: Antitumor activity against human PC3 cells xenografted in athymic nude mouse assessed as tumor growth inhibition at 200 mg/kg, po qd administered daily measured twice per week relative to control; format: functional; details: PC-3, po, read-out: TGI; outline: as §1
RPMI-8226 [5] = assay: Antitumor activity against human RPMI8226 cells xenografted in athymic nude mouse assessed as tumor growth inhibition at 50 mg/kg, ip qd measured twice per week relative to control; format: functional; details: RPMI-8226, ip, read-out: TGI
Outline: (§2)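 Male athymic nude mice (5–6 wk) implanted s.c. with 1 × 10⁷ RPMI-8226 myeloma cells; randomized by tumor size at ~150–350 mm³. Daily i.p. injection, vehicle 5% DMSO + 5% Cremophor in D5W. Tumor volume by calipers twice weekly as (length × width²)/2; %TGI derived from treated vs control volume ratios at time t and time 0.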

RPMI-8226 [6] = assay: Antitumor activity against human RPMI8226 cells xenografted in athymic nude mouse assessed as tumor growth inhibition at 100 mg/kg, ip qd measured twice per week relative to control; format: functional; details: RPMI-8226, ip, read-out: TGI; outline: as §2
Mus musculus = assay: Toxicity in human RPMI8226 cells xenografted in athymic nude mouse assessed as body weight loss at 50 to 100 mg/kg, ip qd measured daily during first week followed by twice per week; format: organism-based; details: in vivo
Outline: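 RPMI-8226 xenograft nude mice (male, 5–6 wk) dosed i.p. daily in 5% DMSO + 5% Cremophor in D5W. Body weight measured daily for the first week, then twice weekly.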

Homo sapiens = species: Homo sapiens; assay: Inhibition of HDAC in human PC3 cells assessed as increase in alpha-tubulin acetylation at 0.01 to 10 uM by Western blot analysis; format: cell-based
Outline: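 PC3 prostate cancer cells treated, then lysed in 20 mM Tris-HCl pH 7.5 with 150 mM NaCl, EDTA/EGTA, phosphatase and protease inhibitors, 0.1% Triton X-100. Lysates spun 13,000 rpm for 30 min, then immunoblotted for acetylated α-tubulin and acetylated histone H3.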

Histone deacetylase 2, sequence (Q92769 whole entry): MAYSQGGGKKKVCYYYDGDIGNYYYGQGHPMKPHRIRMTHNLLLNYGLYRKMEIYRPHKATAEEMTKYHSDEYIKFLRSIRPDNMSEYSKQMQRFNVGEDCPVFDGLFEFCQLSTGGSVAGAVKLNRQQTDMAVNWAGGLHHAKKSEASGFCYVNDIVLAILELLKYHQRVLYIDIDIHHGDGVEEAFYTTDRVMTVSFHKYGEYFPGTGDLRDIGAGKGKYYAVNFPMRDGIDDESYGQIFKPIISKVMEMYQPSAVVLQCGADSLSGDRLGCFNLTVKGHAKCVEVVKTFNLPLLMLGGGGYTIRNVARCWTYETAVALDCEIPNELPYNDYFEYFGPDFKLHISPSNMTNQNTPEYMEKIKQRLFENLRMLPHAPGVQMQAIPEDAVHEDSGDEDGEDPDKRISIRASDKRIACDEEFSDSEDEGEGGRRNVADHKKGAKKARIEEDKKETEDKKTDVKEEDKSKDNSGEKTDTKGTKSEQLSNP
Histone deacetylase 1, sequence (Q13547 whole entry): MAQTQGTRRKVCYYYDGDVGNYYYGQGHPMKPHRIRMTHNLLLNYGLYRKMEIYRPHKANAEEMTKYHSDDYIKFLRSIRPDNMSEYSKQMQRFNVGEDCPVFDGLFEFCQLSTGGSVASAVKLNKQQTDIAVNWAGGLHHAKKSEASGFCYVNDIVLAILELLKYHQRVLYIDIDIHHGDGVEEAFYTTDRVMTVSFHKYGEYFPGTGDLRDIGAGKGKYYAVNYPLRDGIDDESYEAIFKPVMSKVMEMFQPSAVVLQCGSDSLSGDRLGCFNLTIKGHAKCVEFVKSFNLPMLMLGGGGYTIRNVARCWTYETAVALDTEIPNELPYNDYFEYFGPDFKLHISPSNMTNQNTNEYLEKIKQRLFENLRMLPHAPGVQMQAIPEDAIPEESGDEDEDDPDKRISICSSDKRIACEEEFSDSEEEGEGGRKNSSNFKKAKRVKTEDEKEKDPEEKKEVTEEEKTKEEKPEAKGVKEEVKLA

Q: For `COc1ccc2c(C(=O)c3cc(OC)c(OC)c(OC)c3)cn(Cc3ccc(C(=O)NO)cc3)c2c1`, which IC50 (PC-3 [1]) is on record?
A: 179 nM

Q: And the inhibition (Sus scrofa)?
A: Active

Q: What about the IC50 (Histone deacetylase 1) of the same molecule?
A: 573 nM

Q: And the IC50 (Histone deacetylase 2)?
A: 1410 nM

Q: What about the IC50 [2] of the same molecule?
A: 64.5 nM

Q: And the inhibition in vivo at 100 mg/kg (PC-3 [3])?
A: 24.8%

Q: And the inhibition in vivo at 200 mg/kg (PC-3 [4])?
A: 68.5%

Q: What about the inhibition in vivo at 50 mg/kg (RPMI-8226 [5]) of the same molecule?
A: 35.8%

Q: And the inhibition in vivo at 100 mg/kg (RPMI-8226 [6])?
A: 58.2%

Q: What about the Activity (Mus musculus) of the same molecule?
A: Non-Toxic

Q: With `COc1ccc2c(C(=O)c3cc(OC)c(OC)c(OC)c3)cn(S(=O)(=O)c3cccc(/C=C/C(=O)NO)c3)c2c1` as the molecule, how does the IC50 (PC-3 [1]) read?
A: 33.1 nM

Q: And the inhibition (Sus scrofa)?
A: Active

Q: What about the IC50 (Histone deacetylase 1) of the same molecule?
A: 468 nM

Q: What about the IC50 (Histone deacetylase 2) of the same molecule?
A: 3220 nM

Q: What about the IC50 [2] of the same molecule?
A: 275 nM

Q: What about the inhibition (Homo sapiens) of the same molecule?
A: Active

From ChEMBL document CHEMBL4041521, “3-Aroylindoles display antitumor activity in vitro and in vivo: Effects of N1-substituents on biological activity” (Eur J Med Chem, 2017)
